Experiment [1] addresses T1, transporter associated with antigen processing (TAP) (Homo sapiens, UniProt Q03518+Q03519).
T1 sequence (Q03518 1-748): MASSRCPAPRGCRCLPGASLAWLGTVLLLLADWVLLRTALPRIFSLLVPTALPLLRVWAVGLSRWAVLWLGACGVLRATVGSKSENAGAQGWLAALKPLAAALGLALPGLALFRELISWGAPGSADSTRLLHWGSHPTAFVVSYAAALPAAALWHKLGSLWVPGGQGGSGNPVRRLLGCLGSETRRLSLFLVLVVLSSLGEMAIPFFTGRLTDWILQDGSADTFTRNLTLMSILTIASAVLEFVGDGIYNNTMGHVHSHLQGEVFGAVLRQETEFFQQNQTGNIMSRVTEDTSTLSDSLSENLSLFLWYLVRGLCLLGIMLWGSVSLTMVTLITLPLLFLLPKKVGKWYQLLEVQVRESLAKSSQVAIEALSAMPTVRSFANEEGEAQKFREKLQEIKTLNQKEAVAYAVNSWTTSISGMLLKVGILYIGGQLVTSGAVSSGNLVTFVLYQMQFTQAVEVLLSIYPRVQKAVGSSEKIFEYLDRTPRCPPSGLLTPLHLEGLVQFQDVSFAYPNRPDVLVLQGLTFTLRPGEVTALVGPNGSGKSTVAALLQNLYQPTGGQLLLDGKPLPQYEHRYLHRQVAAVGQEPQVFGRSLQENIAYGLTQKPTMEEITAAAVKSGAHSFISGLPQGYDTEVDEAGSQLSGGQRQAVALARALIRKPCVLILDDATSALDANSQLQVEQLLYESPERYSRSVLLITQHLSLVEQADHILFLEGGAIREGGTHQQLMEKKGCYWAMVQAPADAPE
T1 sequence (Q03519 1-686): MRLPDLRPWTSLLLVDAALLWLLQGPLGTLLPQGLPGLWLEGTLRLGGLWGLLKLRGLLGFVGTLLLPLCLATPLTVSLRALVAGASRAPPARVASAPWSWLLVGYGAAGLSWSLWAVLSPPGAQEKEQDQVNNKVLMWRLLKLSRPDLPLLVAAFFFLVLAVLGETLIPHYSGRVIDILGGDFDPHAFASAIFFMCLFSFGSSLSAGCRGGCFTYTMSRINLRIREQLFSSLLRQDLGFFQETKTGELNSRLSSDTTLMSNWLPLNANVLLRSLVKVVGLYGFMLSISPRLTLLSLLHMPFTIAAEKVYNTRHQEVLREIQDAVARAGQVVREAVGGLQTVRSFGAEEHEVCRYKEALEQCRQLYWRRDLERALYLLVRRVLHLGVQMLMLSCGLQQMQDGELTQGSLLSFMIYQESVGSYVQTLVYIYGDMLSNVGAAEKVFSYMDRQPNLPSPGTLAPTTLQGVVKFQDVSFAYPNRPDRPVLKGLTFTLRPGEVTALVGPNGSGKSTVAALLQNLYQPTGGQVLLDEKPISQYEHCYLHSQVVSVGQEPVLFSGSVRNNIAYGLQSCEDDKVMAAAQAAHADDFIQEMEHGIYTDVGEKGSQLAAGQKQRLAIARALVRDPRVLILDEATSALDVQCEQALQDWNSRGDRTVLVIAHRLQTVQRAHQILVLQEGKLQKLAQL
Description: Streptolysin O peptide transport assay. The class given is biochemical. The method, boiled down:
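TAP+ T1 TxB hybrid cells (10^6/sample; grown in RPMI 1640, 4 mM Hepes, 5% FCS, 3 mM l-glutamine) permeabilised with streptolysin O (15 U/ml) for 15 min on ice. Then 5 min at 37°C with 100 ng chloramine-T 125I-labelled reporter peptide, ATP (100 mM stock) and competitor peptide dilutions. TAP-negative T2 cells served as negative control. Duplicates; triplicates for T2 and uninhibited T1.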

Experiment [2] deals with HLA-A*0201 molecules (Homo sapiens, UniProt P04439, D140Y/D185E/D98H/E176V/E277Q/G131W/G231S/I119V/I121R/I166T/I218V/L300P/L318F/N151K/N90K/P208A/P217A/Q86G/Q94H/R138H/R169H/T345S). The experiment can be described thus: Class I peptide-binding affinity assay.

Ends that are not written are not given here.

This note sets out measurements from publication PMC2193344 (The Journal of Experimental Medicine, 2001).

As usually defined, the IC50 is the point on the concentration scale where inhibition reaches its midpoint. Higher therefore signals weaker potency in that assay. Regarding HPTLDKVLEV [HPTLDKVLEV], the IC50 in experiment [1] was 355 µM.

As for KSADHPTLDKVLEV [KSADHPTLDKVLEV], half-maximal inhibition in experiment [1] (IC50) required 102 µM.

Turning to RTLDKVLEV [RTLDKVLEV], the IC50 in experiment [2] was 40 nM; in experiment [1], 30 to 45 µM.

The sequence PTLDKVLEV [PTLDKVLEV] came in with an IC50 in experiment [1] of 175 µM.
